From ChEMBL document CHEMBL1909495, “Synthesis and kinetic testing of new inhibitors for a metallo-β-lactamase from Klebsiella pneumonia and Pseudomonas aeruginosa” (Eur J Med Chem, 2011)

Key:
[1] = tested on: Klebsiella pneumoniae; experiment: Inhibition of Klebsiella pneumoniae metallo-beta-lactamase IMP-1 expressed in Escherichia coli BL21(DE3) using CENTA as substrate at 10 uM by spectrophotometric analysis
Method in brief: (§1)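 Single-point screen with inhibitor at 10 µM against IMP-1 lacking the 21-residue signal peptide (2 nM final). Buffer was 50 mM HEPES pH 7.0 with 0.1 M NaCl, 100 µM ZnCl2 and BSA at 20 µg/mL. Substrate was CENTA at 70 µM. CENTA hydrolysis was followed by 4-nitrophenolate absorbance at 405 nm and reported as percent inhibition.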

[2] = molecular target: Beta-lactamase (Pseudomonas aeruginosa) (UniProt Q79MP6); experiment: Inhibition of Pseudomonas aeruginosa metallo-beta-lactamase IMP-1 expressed in Escherichia coli BL21(DE3) using CENTA as substrate at 10 uM by spectrophotometric analysis; method in brief: as §1
Beta-lactamase (Pseudomonas aeruginosa), sequence (Q79MP6 19-246 limits assumed): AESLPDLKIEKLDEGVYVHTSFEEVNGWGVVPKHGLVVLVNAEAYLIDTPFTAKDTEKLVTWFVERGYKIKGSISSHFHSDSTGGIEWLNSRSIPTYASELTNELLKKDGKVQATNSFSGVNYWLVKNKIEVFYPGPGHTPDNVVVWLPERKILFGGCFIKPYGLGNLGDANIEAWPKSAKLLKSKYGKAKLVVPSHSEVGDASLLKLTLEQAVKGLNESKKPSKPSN

[3] = tested on: Klebsiella pneumoniae; experiment: Competitive inhibition of Klebsiella pneumoniae metallo-beta-lactamase IMP-1 expressed in Escherichia coli BL21(DE3) using CENTA as substrate by spectrophotometric analysis
Method in brief: (§2)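 IMP-1 lacking the first 21 signal-peptide residues, recombinantly expressed and purified, at 2 nM final. Buffer was 50 mM HEPES, 0.1 M NaCl, 100 µM ZnCl2, pH 7.0, with BSA at 20 µg/mL final. CENTA was varied from 5 to 70 µM final at three inhibitor concentrations. 4-Nitrophenolate release was read at 405 nm on a plate reader, and data were fitted by non-linear regression.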

[4] = molecular target: Beta-lactamase (Pseudomonas aeruginosa) (UniProt Q79MP6); experiment: Uncompetitive inhibition of Pseudomonas aeruginosa metallo-beta-lactamase IMP-1 expressed in Escherichia coli BL21(DE3) using CENTA as substrate by spectrophotometric analysis; method in brief: as §2
[5] = tested on: Klebsiella pneumoniae; experiment: Uncompetitive inhibition of Klebsiella pneumoniae metallo-beta-lactamase IMP-1 expressed in Escherichia coli BL21(DE3) using CENTA as substrate by spectrophotometric analysis; method in brief: as §2
[6] = molecular target: Beta-lactamase (Pseudomonas aeruginosa) (UniProt Q79MP6); experiment: Competitive inhibition of Pseudomonas aeruginosa metallo-beta-lactamase IMP-1 expressed in Escherichia coli BL21(DE3) using CENTA as substrate by spectrophotometric analysis; method in brief: as §2

| Compound | inhibition [1] | inhibition [2] | Kic [3] | Kiuc [4] | Kiuc [5] | Kic [6] |
| --- | --- | --- | --- | --- | --- | --- |
| Cc1ccc(-n2c(-c3ccccc3)c(-c3ccccc3)c3c(Cl)ncnc32)cc1 | 10% | 10% | 19 µM | 112 µM | 112 µM | 19 µM |
| COc1ccc(-n2cc(-c3ccccc3)c(C#N)c2N)cc1 | 0% | 0% | – | – | – | – |
| COc1ccc(-n2c3c(c(-c4ccccc4)c2-c2ccccc2)C(=C(C#N)C#N)NC=N3)cc1 | 17% | 17% | 29 µM | 225 µM | 225 µM | 29 µM |
| Cc1ccc(-n2cc(-c3ccccc3)c3c(O)ncnc32)cc1 | 0% | 0% | – | – | – | – |
| Cc1ccc(-n2cc(-c3ccccc3)c3c(Cl)ncnc32)cc1 | 9% | 9% | 33 µM | 106 µM | 106 µM | 33 µM |
| Cc1ccc(-n2cc(-c3ccccc3)c(C#N)c2N)cc1 | 0% | 0% | – | – | – | – |

Results, then the compound that gave them:

| inhibition [1] | inhibition [2] | Kic [3] | Kiuc [4] | Kiuc [5] | Kic [6] | Compound |
| --- | --- | --- | --- | --- | --- | --- |
| 7% | 7% | – | – | – | – | Cc1ccc(-n2c(-c3ccccc3)c(-c3ccccc3)c3c2ncn2c(C)nnc32)cc1 |
| 4% | 4% | – | – | – | – | Cc1ccc(-n2c(-c3ccccc3)c(-c3ccccc3)c3c2ncn2cnnc32)cc1 |
| 14% | 14% | 15 µM | – | – | 15 µM | Cc1ccc(-n2c(-c3ccccc3)c(-c3ccccc3)c3c2ncn2c(=S)[nH]nc32)cc1 |
| 15% | 15% | 12 µM | 182 µM | 182 µM | 12 µM | COc1ccc(-n2c(-c3ccccc3)c(-c3ccccc3)c3c(Cl)ncnc32)cc1 |
| 13% | 13% | 18 µM | – | – | 18 µM | Cc1ccc(-n2c(-c3ccccc3)c(-c3ccccc3)c3c(N/N=C/c4ccccc4)ncnc32)cc1 |
